Reference: ChEMBL document CHEMBL1177639, “Synthesis and biological evaluation of 5-substituted and 4,5-disubstituted-2-arylamino oxazole TRPV1 antagonists” (Bioorg Med Chem, 2010)

Columns and labels:
[1] = target: Transient receptor potential cation channel subfamily V member 1 (Homo sapiens, UniProt Q8NER1); assay: Antagonist activity at human recombinant TRPV1 receptor expressed in human 1321 cells assessed as inhibition of capsaicin-induced in intracellular calcium levels by FLIPR assay; assay type: functional, cell-based
[2] = Bioavailability in rat at 10 umol/kg, po; assay type: ADME, organism-based; details: in vivo
Method in brief: (§1)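 Rat pharmacokinetics after 10 µmol/kg dosing, three animals per group for each of the iv and oral routes. Parameters reported are Vb (iv), CLp, t1/2 (iv), oral Cmax and oral bioavailability.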

[3] = Terminal phase volume of distribution […] in rat at 10 umol/kg, iv; assay type: ADME, organism-based; details: in vivo, read-out: Vbeta; method in brief: as §1
[4] = Plasma clearance in rat at 10 umol/kg, iv and po; assay type: ADME, organism-based; method in brief: as §1
[5] = Ratio of drug level in brain to plasma in rat at 10 umol/kg, iv and po; assay type: ADME, organism-based; details: read-out: BPR
[6] = Cmax in rat at 10 umol/kg, po; assay type: ADME, organism-based; design: dose 10 umol/kg, route oral; details: in vivo; method in brief: as §1
[7] = Half life in rat at 10 umol/kg, iv; assay type: ADME, organism-based; details: in vivo; method in brief: as §1
[8] = target: Transient receptor potential cation channel subfamily M member 8 (Homo sapiens, UniProt Q7Z2W7); assay: Antagonist activity at human TRPM8 receptor; assay type: functional
Rattus norvegicus [9] = assay: Analgesic activity against carrageenan-induced thermal hyperalgesia in Sprague-Dawley rat assessed as paw withdrawal latency at 10 umol/kg, po by hotbox assay; assay type: functional
Rattus norvegicus [10] = assay: Analgesic activity in po dosed rat osteoarthritis model; assay type: functional
[11] = target: T1, Transient receptor potential cation channel subfamily V member 2 (Rattus norvegicus, UniProt Q9WUD2); assay: Antagonist activity at rat TRPV2 receptor; assay type: functional
T1 sequence (Q9WUD2 whole entry): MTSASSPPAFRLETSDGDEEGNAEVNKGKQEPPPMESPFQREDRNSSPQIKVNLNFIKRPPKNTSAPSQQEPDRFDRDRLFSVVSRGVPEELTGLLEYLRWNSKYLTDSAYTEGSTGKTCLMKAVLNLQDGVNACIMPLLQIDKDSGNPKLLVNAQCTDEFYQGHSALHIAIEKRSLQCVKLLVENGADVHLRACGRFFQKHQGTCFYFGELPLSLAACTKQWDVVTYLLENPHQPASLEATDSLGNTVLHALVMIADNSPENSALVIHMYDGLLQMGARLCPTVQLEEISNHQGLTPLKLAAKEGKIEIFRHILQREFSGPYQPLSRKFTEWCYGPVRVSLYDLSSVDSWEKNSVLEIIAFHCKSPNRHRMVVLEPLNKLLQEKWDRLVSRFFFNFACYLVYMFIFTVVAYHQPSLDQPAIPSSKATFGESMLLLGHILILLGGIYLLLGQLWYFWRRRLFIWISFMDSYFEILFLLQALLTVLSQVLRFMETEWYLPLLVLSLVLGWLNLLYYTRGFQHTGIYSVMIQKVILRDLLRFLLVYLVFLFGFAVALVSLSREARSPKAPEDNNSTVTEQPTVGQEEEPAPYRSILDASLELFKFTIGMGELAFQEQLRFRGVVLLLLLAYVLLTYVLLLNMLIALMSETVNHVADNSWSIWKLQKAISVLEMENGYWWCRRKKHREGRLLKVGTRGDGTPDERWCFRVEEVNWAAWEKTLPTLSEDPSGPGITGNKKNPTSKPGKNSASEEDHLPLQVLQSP

Salmonella typhimurium = assay: Mutagenic activity in Salmonella Typhimurium by Ames test; assay type: toxicity, organism-based; details: salmonella enterica subsp. enterica serovar typhimurium
[12] = target: Voltage-gated inwardly rectifying potassium channel KCNH2 (Homo sapiens, UniProt Q12809); assay: Inhibition of human ERG
[13] = target: T2, Transient receptor potential cation channel subfamily V member 3 (Homo sapiens, UniProt Q8NET8); assay: Antagonist activity at human TRPV3 receptor; assay type: functional
T2 sequence (Q8NET8 whole entry): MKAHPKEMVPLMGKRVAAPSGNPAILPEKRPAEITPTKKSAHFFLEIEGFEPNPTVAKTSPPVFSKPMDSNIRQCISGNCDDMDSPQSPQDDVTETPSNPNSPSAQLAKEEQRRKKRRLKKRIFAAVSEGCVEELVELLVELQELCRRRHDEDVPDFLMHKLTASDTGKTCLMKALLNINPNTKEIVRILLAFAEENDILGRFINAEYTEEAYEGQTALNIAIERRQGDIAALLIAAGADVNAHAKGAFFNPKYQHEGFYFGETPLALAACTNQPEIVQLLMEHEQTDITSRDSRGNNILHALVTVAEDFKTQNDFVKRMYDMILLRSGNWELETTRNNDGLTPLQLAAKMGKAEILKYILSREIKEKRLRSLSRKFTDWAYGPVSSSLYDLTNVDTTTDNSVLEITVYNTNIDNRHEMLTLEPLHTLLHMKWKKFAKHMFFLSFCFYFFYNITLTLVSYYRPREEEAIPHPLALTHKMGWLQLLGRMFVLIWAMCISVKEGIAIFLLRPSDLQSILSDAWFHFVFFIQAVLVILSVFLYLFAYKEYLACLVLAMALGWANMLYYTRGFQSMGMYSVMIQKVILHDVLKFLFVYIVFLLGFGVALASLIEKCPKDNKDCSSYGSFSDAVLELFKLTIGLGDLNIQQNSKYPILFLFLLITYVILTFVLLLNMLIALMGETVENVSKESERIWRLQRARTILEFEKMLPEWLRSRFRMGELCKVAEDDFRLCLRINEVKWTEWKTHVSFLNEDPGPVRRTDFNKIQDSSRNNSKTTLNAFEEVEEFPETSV

[14] = Inhibition of human cytochrom P450; assay type: ADME
[15] = target: Transient receptor potential cation channel subfamily V member 4 (Homo sapiens, UniProt Q9HBA0); assay: Antagonist activity at human TRPV4 receptor; assay type: functional
Canis familiaris = assay: Cardiotoxicity in anesthetized dog assessed as effect on hemodynamics at 57 times Cmax concentration; details: in vivo

Transient receptor potential cation channel subfamily V member 1, sequence (Q8NER1 whole entry): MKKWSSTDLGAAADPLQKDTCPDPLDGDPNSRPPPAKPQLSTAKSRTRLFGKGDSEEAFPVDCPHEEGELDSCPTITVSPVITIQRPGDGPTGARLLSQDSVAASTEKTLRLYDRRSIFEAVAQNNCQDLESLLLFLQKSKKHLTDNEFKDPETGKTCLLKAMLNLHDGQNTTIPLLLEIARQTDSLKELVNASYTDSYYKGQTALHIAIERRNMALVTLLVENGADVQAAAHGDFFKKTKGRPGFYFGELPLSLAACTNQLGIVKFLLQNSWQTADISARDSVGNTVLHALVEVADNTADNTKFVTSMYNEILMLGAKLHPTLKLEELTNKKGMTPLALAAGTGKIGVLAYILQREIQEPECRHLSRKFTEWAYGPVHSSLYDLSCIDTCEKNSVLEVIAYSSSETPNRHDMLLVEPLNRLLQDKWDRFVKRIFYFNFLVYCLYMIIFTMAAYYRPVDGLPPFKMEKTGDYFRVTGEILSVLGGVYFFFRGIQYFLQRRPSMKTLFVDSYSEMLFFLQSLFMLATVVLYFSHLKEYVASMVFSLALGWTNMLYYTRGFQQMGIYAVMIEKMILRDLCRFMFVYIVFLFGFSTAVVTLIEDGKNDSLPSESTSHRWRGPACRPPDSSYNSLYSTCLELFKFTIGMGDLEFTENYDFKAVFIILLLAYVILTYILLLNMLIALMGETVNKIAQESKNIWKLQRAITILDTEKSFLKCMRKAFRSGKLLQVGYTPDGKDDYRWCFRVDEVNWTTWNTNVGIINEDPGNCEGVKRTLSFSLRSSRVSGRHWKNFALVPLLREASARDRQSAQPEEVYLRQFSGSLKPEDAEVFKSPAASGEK
Transient receptor potential cation channel subfamily M member 8, sequence (Q7Z2W7 whole entry): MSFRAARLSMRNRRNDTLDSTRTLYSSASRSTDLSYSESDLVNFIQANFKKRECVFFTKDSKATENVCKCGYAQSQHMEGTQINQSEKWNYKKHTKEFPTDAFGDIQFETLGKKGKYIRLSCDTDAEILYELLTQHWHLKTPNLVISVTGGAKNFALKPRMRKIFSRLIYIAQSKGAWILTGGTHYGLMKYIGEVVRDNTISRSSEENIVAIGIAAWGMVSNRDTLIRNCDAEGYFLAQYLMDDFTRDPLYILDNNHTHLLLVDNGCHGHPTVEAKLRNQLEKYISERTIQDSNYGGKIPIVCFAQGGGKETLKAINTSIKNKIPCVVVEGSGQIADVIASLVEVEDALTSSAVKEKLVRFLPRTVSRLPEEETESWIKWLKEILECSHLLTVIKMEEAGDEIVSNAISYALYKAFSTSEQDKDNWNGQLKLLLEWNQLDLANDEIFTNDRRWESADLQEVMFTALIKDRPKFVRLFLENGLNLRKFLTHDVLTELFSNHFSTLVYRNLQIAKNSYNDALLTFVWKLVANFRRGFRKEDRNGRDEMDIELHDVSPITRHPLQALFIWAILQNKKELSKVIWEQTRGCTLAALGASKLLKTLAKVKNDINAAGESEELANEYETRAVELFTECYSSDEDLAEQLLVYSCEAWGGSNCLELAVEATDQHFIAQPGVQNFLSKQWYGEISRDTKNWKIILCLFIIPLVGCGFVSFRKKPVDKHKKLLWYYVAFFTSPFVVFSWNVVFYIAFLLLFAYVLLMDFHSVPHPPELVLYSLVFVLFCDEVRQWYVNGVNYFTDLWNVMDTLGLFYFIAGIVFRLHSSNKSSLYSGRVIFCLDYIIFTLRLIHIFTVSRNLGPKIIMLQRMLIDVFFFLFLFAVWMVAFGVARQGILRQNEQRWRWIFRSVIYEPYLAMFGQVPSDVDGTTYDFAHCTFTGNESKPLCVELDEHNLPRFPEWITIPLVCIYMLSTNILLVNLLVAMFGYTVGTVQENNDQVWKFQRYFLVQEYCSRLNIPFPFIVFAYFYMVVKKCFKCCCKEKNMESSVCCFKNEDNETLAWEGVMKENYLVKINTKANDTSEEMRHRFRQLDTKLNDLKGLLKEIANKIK
Transient receptor potential cation channel subfamily V member 4, sequence (Q9HBA0 whole entry): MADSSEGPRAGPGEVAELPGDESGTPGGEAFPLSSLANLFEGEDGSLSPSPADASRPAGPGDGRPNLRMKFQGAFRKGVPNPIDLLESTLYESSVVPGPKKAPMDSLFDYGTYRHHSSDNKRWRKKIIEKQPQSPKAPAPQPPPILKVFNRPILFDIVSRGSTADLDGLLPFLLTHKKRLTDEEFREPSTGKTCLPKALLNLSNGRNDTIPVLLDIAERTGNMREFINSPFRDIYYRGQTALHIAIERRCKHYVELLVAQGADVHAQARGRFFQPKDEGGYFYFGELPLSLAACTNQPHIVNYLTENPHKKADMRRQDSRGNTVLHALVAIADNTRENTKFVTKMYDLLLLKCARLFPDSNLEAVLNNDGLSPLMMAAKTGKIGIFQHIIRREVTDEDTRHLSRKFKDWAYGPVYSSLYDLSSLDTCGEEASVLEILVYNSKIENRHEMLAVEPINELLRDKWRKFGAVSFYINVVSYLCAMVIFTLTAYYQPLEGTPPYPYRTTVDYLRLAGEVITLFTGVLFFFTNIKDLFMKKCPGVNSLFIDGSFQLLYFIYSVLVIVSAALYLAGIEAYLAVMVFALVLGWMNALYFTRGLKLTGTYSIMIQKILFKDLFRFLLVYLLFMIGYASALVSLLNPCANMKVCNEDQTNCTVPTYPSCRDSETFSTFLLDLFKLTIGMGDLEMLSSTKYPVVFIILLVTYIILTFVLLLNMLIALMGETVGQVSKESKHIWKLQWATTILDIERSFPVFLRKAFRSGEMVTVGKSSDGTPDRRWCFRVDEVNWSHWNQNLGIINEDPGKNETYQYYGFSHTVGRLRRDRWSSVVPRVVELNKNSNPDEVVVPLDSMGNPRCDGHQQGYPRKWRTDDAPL
Voltage-gated inwardly rectifying potassium channel KCNH2, sequence (Q12809 whole entry): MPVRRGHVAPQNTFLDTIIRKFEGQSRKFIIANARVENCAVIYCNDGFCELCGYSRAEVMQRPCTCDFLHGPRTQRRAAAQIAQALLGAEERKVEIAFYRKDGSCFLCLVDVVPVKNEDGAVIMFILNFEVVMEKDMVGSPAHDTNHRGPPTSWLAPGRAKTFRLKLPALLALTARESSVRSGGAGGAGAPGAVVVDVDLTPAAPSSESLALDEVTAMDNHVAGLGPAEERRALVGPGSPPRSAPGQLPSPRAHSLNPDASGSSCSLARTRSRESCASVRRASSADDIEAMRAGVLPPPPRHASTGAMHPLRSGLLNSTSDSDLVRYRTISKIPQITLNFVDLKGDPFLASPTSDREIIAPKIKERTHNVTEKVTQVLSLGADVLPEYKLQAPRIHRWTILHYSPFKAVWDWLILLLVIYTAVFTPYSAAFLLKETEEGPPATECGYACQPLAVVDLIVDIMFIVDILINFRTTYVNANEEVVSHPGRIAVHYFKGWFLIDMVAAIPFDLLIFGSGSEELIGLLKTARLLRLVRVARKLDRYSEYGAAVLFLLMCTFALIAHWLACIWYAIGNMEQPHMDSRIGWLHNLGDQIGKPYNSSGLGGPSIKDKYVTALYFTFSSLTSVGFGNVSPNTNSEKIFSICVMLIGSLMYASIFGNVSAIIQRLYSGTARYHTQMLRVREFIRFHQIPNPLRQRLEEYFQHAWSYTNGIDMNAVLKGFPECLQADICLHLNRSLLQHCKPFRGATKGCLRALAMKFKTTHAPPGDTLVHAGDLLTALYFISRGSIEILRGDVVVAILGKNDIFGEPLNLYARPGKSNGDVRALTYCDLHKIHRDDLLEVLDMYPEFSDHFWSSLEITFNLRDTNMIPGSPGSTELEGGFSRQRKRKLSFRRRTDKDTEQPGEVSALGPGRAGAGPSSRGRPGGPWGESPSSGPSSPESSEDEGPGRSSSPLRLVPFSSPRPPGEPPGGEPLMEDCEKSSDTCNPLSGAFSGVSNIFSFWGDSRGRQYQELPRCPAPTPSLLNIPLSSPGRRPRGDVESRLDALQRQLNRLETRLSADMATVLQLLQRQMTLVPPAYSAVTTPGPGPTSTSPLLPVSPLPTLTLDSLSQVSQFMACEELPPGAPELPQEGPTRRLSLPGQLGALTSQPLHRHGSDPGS

`CC(C)(C)c1ccc(-c2cnc(Nc3cccc4c3CC(O)CC4)o2)cc1` (stereo unspecified) gave an IC50 [1] of 26 nM.

`Cc1nc(Nc2cccc3c2CC(O)CC3)oc1-c1ccc(C(F)(F)F)cc1` (stereo unspecified) gave a bioavailability [2] of 33%, a Vd [3] of 10 L/kg and a clearance [4] of 40 mL/min/kg. The Kp [5] was 3, the Cmax [6] was 96 ng/mL and the half-life [7] was 168 min.

With `OC1CCc2cccc(Nc3nc(-c4ccc(F)cc4)c(-c4ccc(C(F)(F)F)cc4)o3)c2C1` (stereo unspecified) the Kp [5] was 0.21 and the IC50 [1] was 1.3 nM.

`Cc1ccccc1-c1cnc(Nc2cccc3c2CC(O)CC3)o1` (stereo unspecified) gave an IC50 [1] of 416 nM.

For `COc1ccc(-c2cnc(Nc3cccc4c3CC(O)CC4)o2)cc1` (stereo unspecified), the IC50 [1] was 81 nM.

For `Cc1ccc(-c2cnc(Nc3cccc4c3CC(O)CC4)o2)cc1` (stereo unspecified), the IC50 [1] was 62 nM.

`FC(F)(F)c1ccc(-c2cnc(Nc3cccc4cnccc34)o2)cc1` showed an IC50 [1] of 229 nM.

Work on `OC1CCc2cccc(Nc3nc(Br)c(-c4ccc(C(F)(F)F)cc4)o3)c2C1` (stereo unspecified) yielded an IC50 [1] of 9 nM.

For `Cc1nc(Nc2cccc3c2C[C@@H](O)CC3)oc1-c1ccc(C(F)(F)F)cc1`, the bioavailability [2] was 7%, the Vd [3] was 12 L/kg and the clearance [4] was 73.3 mL/min/kg. The Kp [5] was 3, the Cmax [6] was 20 ng/mL and the half-life [7] was 114 min.

`OC1CCc2cccc(Nc3ncc(-c4ccc(N5CCCC5)cc4)o3)c2C1` (stereo unspecified) showed an IC50 [1] of 101 nM.

For `CN(c1ncc(-c2ccc(C(F)(F)F)cc2)o1)c1cccc2c1CC(O)CC2` (stereo unspecified), the IC50 [1] was 277 nM.

`OC1CCc2cccc(Nc3nc(-c4ccccc4)co3)c2C1` (stereo unspecified) showed an IC50 [1] of 864 nM.

In the case of `NC1CCc2cccc(Nc3ncc(-c4ccc(C(F)(F)F)cc4)o3)c2C1` (stereo unspecified), the IC50 [1] is reported as 327 nM.

`OC1CCc2cccc(Nc3ncc(-c4ccccc4)o3)c2C1` (stereo unspecified) showed an IC50 [1] of 187 nM.

`Cc1cccc(-c2cnc(Nc3cccc4c3CC(O)CC4)o2)c1` (stereo unspecified) gave an IC50 [1] of 157 nM.

With `OC1CCc2c(cccc2Nc2ncc(-c3ccc(C(F)(F)F)cc3)o2)C1` (stereo unspecified) the IC50 [1] was 120 nM.

With `COC1CCc2cccc(Nc3ncc(-c4ccc(C(F)(F)F)cc4)o3)c2C1` (stereo unspecified) the IC50 [1] was 150 nM.

`N#Cc1ccc(-c2nc(Nc3cccc4c3CC(O)CC4)oc2-c2ccc(C(F)(F)F)cc2)cc1` (stereo unspecified) gave a Kp [5] of 0.13 and an IC50 [1] of 2 nM.

Work on `CC(C)c1nc(Nc2cccc3c2CC(O)CC3)oc1-c1ccc(C(F)(F)F)cc1` (stereo unspecified) yielded an IC50 [1] of 114 nM.

With `OC1CCc2cccc(Nc3ncc(-c4ccc(Cl)cc4)o3)c2C1` (stereo unspecified) the IC50 [1] was 15 nM.

`OC1CCc2cccc(Nc3ncc(Cc4ccccc4)o3)c2C1` (stereo unspecified) showed an IC50 [1] of 1820 nM.

`Cc1nc(Nc2cccc3c2C[C@H](O)CC3)oc1-c1ccc(C(F)(F)F)cc1` showed an IC50 [8] of 44 µM, a bioavailability [2] of 52% and a Vd [3] of 6.8 L/kg. For the same molecule, the Activity (Rattus norvegicus [9]) was 52%, the ED50 (Rattus norvegicus [10]) was 14 µmol/kg and the clearance [4] was 20 mL/min/kg. For the same molecule, the IC50 [11] was 37 µM, the Activity (Salmonella typhimurium) was “Non-toxic” and the “inhibition (INH)” value [12] was “Not Active”. The IC50 [13] was > 100 µM, the “inhibition (INH)” value [14] was “Not Active” and the Kp [5] was 3. For the same molecule, the Cmax [6] was 130 ng/mL, the IC50 [15] was > 100 µM and the Activity (Canis familiaris) was “Non-toxic”. The half-life [7] was 228 min.

For `Oc1ccc2cccc(Nc3ncc(-c4ccc(C(F)(F)F)cc4)o3)c2c1`, the IC50 [1] was 5 nM.

With `O=C1CCc2cccc(Nc3ncc(-c4ccc(C(F)(F)F)cc4)o3)c2C1` the IC50 [1] was 374 nM.

Work on `CC1(O)CCc2cccc(Nc3ncc(-c4ccc(C(F)(F)F)cc4)o3)c2C1` (stereo unspecified) yielded an IC50 [1] of 840 nM.

With `FC(F)(F)c1ccc(-c2cnc(Nc3cccc4[nH]ncc34)o2)cc1` the IC50 [1] was 101 nM.

Work on `CCc1nc(Nc2cccc3c2CC(O)CC3)oc1-c1ccc(C(F)(F)F)cc1` (stereo unspecified) yielded a Kp [5] of 3.7 and an IC50 [1] of 2.1 nM.

For `OC1CCc2cccc(Nc3ncc(-c4ccc(C(F)(F)F)cc4)o3)c2C1` (stereo unspecified), the bioavailability [2] was 5%, the Vd [3] was 5.4 L/kg and the clearance [4] was 85 mL/min/kg. For the same molecule, the Cmax [6] was 23 ng/mL, the IC50 [1] was 8.3 nM and the half-life [7] was 42 min.
